Source: the M2OR odorant receptor database

Key:
Details in all cases: stereoisomer not certain
OR1L3 (Homo sapiens) = target: T1, OR1L3 (Homo sapiens) (UniProt Q8NH93)
T1 sequence (whole entry): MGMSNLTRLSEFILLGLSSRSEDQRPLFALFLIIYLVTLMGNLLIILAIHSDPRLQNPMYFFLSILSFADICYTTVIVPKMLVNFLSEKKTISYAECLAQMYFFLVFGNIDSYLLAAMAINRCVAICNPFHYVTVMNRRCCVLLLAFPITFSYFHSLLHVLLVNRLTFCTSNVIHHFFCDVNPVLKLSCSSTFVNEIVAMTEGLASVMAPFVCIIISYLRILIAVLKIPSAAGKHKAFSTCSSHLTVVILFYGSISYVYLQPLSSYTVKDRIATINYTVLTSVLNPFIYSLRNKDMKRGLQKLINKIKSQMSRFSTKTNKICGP
Summary of the method: (§1)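 Transient luciferase assays in mammalian cell lines were common, though methods varied by source. The values come from published papers and their supplementary material, with extra details from the original authors when needed. Responsive refers to a measured signal the original authors judged statistically different from baseline, and non-responsive (inactive) to the remainder.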

OR1L1 (Homo sapiens) = OR1L1 (Homo sapiens) (UniProt Q8NH94)
Chain of OR1L1 (Homo sapiens) (Q8NH94 whole entry): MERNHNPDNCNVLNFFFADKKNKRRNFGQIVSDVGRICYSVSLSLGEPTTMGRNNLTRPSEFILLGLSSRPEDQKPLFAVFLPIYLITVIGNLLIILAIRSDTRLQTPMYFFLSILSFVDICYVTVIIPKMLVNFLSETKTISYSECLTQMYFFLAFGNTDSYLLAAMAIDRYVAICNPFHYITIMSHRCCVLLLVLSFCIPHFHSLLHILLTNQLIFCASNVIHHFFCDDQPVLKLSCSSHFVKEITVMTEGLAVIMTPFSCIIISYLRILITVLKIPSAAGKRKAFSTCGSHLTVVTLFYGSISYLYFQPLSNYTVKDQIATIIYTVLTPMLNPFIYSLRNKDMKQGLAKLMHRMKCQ
Summary of the method: as §1

OR1L4 (Homo sapiens) = OR1L4 (Homo sapiens) (UniProt Q8NGR5)
Chain of OR1L4 (Homo sapiens) (Q8NGR5 whole entry): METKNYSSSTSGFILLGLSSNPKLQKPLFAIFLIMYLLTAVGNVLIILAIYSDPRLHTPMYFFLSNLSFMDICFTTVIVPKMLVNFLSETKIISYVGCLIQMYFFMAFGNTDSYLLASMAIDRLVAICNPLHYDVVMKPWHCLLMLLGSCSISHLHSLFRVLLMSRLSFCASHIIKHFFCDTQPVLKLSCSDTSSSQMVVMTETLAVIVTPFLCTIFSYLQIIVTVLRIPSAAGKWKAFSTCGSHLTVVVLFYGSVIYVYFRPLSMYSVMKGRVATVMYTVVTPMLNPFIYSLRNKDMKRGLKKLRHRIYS
Summary of the method: as §1

OR1L6 (Homo sapiens) = OR1L6 (Homo sapiens) (UniProt Q8NGR2)
Chain of OR1L6 (Homo sapiens) (Q8NGR2 whole entry): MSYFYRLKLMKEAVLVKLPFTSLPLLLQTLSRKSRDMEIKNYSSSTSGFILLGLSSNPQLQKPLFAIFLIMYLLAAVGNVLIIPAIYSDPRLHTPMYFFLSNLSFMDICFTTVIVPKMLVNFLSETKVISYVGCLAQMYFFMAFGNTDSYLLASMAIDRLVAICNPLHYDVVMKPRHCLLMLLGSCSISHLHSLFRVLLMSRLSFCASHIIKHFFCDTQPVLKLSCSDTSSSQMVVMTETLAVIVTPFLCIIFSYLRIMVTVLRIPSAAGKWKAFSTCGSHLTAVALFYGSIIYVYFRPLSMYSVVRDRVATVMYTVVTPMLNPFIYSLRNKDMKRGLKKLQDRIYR
Summary of the method: as §1

OR1L8 (Homo sapiens) = OR1L8 (Homo sapiens) (UniProt Q8NGR8)
Chain of OR1L8 (Homo sapiens) (Q8NGR8 whole entry): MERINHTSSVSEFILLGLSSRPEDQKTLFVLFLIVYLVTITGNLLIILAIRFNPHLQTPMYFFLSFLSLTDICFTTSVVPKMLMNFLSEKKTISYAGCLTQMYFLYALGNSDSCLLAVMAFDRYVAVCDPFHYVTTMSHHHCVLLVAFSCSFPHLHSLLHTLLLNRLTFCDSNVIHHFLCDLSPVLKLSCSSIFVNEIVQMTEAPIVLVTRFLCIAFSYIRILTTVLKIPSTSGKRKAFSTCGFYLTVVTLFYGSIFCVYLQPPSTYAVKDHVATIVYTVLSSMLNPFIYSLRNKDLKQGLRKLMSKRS
Summary of the method: as §1

OR1M1 (Homo sapiens) = OR1M1 (Homo sapiens) (UniProt Q8NGA1)
Chain of OR1M1 (Homo sapiens) (Q8NGA1 whole entry): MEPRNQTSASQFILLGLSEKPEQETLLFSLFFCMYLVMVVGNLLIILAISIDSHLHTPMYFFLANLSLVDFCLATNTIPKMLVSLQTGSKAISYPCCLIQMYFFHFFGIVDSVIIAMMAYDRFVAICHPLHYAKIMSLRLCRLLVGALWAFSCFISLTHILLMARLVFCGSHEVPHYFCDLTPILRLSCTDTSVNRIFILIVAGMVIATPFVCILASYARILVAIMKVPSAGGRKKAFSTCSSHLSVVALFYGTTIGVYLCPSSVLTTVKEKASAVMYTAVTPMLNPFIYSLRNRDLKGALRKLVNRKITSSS
Summary of the method: as §1

OR1L1 = system: OR1L1
Chain of OR1L1 (as listed by the source): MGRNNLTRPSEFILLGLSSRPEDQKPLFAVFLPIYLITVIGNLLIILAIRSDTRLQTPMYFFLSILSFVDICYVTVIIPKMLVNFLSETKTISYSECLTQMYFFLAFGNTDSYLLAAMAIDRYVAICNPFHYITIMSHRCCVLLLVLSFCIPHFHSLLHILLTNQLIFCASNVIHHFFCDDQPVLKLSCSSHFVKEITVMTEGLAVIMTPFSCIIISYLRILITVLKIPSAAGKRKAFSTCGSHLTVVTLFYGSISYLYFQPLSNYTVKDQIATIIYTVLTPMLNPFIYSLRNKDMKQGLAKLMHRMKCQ
Summary of the method: as §1

OR1L4 = system: OR1L4
Chain of OR1L4 (as listed by the source): as the sequence (Q8NGR5 whole entry) above, with G234R counted along it
Summary of the method: as §1

OR1L6 = system: OR1L6
Chain of OR1L6 (as listed by the source): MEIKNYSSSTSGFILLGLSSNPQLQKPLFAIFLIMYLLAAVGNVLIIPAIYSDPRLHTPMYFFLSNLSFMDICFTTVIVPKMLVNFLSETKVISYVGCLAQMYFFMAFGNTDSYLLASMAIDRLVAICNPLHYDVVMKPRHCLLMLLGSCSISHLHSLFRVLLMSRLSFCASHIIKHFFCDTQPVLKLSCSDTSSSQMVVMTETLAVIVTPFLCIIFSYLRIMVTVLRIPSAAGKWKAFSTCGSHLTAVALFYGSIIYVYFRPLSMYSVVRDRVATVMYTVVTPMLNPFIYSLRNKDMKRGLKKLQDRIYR
Summary of the method: as §1

OR1L8 T27P R211P = system: OR1L8 T27P R211P
Summary of the method: as §1

Measured: odorant receptor agonist call;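 further: active if original authors judged signal statistically different from baseline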

C=CCc1ccc(OC)cc1
inactive: OR1L3 (Homo sapiens)

O=Cc1ccccc1
inactive: OR1L3 (Homo sapiens)

Cc1c([N+](=O)[O-])c(C)c([N+](=O)[O-])c(C(C)(C)C)c1[N+](=O)[O-]
inactive: OR1L1 (Homo sapiens) | OR1L3 (Homo sapiens) | OR1L4 (Homo sapiens) | OR1L6 (Homo sapiens) | OR1L8 (Homo sapiens) | OR1M1 (Homo sapiens)

O=CC=Cc1ccccc1
inactive: OR1L3 (Homo sapiens)

C=CCOC(=O)Cc1ccccc1
not listed: OR1L1 (Homo sapiens) | OR1L6 (Homo sapiens)
inactive: all other assays above
